Active and inactive are the calls of the source. The rule behind the calls is not given here.
Key:
[1] = test system: OVCAR-3; test: Antitumor activity against human OVCAR-3 cells xenografted female Ncr model assessed as T/C at 30 mg/kg, ip administered daily for 15 days relative to control; assay type: functional; conditions: time 15 day
[2] = test system: IGROV-1; test: Antiproliferative activity against human IGROV-1 cells harboring PI3KCA/PTEN mutant assessed as cell growth inhibition incubated for 96 hrs by SRB assay; assay type: functional
[3] = Half life in BALB/C mouse spleen at 2.5 mg/kg, iv by LC-MS/MS analysis; assay type: ADME, organism-based
In short: (§1)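 Female BALB/c mice, 6–8 weeks old, given 2.5 mg/kg i.v. in 10% DMSO, 0.5% Tween 20 in saline. Plasma came from serial bleeds; tissues were homogenized in 2 or 3 volumes PBS. Samples were methanol-precipitated with an analogue internal standard, then LC-MS/MS by multiple reaction monitoring against an 8-point external calibration of 2–20,000 nmol/L. Parameters came from WinNonlin noncompartmental analysis, model 201 for plasma and model 200 for tissues.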

[4] = Half life in BALB/C mouse kidney at 2.5 mg/kg, iv by LC-MS/MS analysis; assay type: ADME, organism-based; in short: as §1
[5] = test system: PC-3; test: Antitumor activity against PTEN null human PC-3 cells xenografted male Ncr model assessed as body weight loss at 30 mg/kg, ip administered once a daily for 14 days relative to control; conditions: time 14 day
[6] = Inhibition of recombinant PI3K in human U2OS cells expressing GFP-tagged FKHR assessed as redistribution of cytoplasm to the nucleus before IGF-1 stimulation by fluorescence assay; assay type: cell-based
In short: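 U2OS cells expressing GFP-FKHR, cultured in 0.7% serum, treated with inhibitor before IGF-1 stimulation. Nuclear redistribution of GFP was monitored by automated fluorescence imaging, and IC50 was taken from concentration-response curves; Z' above 0.5.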

[7] = test system: U-87 MG; test: Inhibition of recombinant PI3K in human U-87MG cells assessed as phosphorylation of GSK3beta at Ser9 at 5 times of GI50 concentration within 15 mins treatment by immunoblot analysis; assay type: cell-based
[8] = test system: OVCAR-3; conditions: Homo sapiens, dose 100.0 mg/kg, route ip
[9] = test system: U-87 MG; test: Inhibition of recombinant PI3K in human U-87MG cells assessed as phosphorylation of AKT at Thr308 at 5 times of GI50 concentration within 15 mins treatment by immunoblot analysis; assay type: cell-based
[10] = test system: MDA-MB-468; test: Antiproliferative activity against human MDA-MB-468 cells harboring PTEN deletion assessed as cell growth inhibition incubated for 96 hrs by SRB assay; assay type: functional
[11] = test system: PC-3; test: Antitumor activity against PTEN null human PC-3 cells xenografted male Ncr model assessed as T/C at 30 mg/kg, ip administered once a daily for 14 days relative to control; assay type: functional; conditions: time 14 day
[12] = Volume of distribution in BALB/C mouse plasma at 2.5 mg/kg, iv by LC-MS/MS analysis; assay type: ADME, organism-based; in short: as §1
[13] = Cmax in BALB/C mouse plasma at 2.5 mg/kg, iv by LC-MS/MS analysis; assay type: ADME, organism-based; in short: as §1
[14] = AUClast in BALB/C mouse plasma at 50 mg/kg, ip by LC-MS/MS analysis; assay type: ADME, organism-based; conditions: in vivo
In short: (§2)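 Female BALB/c mice, 6–8 weeks old, dosed i.p. at 50 mg/kg in 20% […] β-cyclodextrin in saline, 0.1 mL/10 g. Serial blood samples; plasma was methanol-precipitated with an analogue internal standard. LC-MS/MS multiple reaction monitoring, external calibration 2–20,000 nmol/L. Noncompartmental analysis, model 200.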

[15] = test system: U-87 MG; test: Inhibition of recombinant PI3K in human U-87MG cells assessed as phosphorylation of AKT at ser473 at 5 times of GI50 concentration within 15 mins treatment by immunoblot analysis; assay type: cell-based
[16] = test system: U-87 MG; test: Antitumor activity against PTEN null human U-87MG cells xenografted female Ncr model assessed as body weight loss at 70 mg/kg, ip administered daily for 14 days relative to control; conditions: time 14 day
[17] = Clearance in BALB/C mouse plasma at 2.5 mg/kg, iv by LC-MS/MS analysis; assay type: ADME, organism-based; in short: as §1
[18] = AUClast in BALB/C mouse spleen at 2.5 mg/kg, iv by LC-MS/MS analysis; assay type: ADME, organism-based; in short: as §1
[19] = test system: U-87 MG; test: Inhibition of cell migration in human U-87MG cells at 50 nmol/L incubated for 16 to 24 hrs by transwell assay relative to control; assay type: functional, U-87MG ATCC; conditions: time 16-24 hrs
[20] = AUClast in BALB/C mouse kidney at 2.5 mg/kg, iv by LC-MS/MS analysis; assay type: ADME, organism-based; in short: as §1
[21] = test system: HCT-116; test: Antiproliferative activity against human HCT-116 cells harboring PI3KCA mutant assessed as cell growth inhibition incubated for 96 hrs by SRB assay; assay type: functional
[22] = Toxicity in human OVCAR-3 cells xenografted female Ncr model at 15 to 30 mg/kg, ip administered daily for 15 days; assay type: organism-based; conditions: in vivo, 360 h, dose 15-30 mg/kg, time 15 day
[23] = test system: MDA-MB-468; test: Antitumor activity against PTEN null human MDA-MB-468 cells xenografted female Ncr model assessed as T/C at 70 mg/kg, ip administered once a daily for 40 days relative to control; assay type: functional; conditions: time 40 day
[24] = test system: MDA-MB-468; test: Antitumor activity against PTEN null human MDA-MB-468 cells xenografted female Ncr model assessed as body weight loss at 30 mg/kg, ip administered twice a daily for 14 days relative to control; conditions: time 14 day
[25] = Inhibition of recombinant human PI3K in cricetulus griseus CHO cells expressing GFP-tagged AKT3 assessed as translocation to the plasma membrane following IGF-1 stimulation by fluorescence assay
In short: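 CHO cells expressing GFP-tagged AKT1, AKT2, AKT3 or PDK1, held in 0.05% serum with 0.1% BSA and stimulated with 100 nmol/L IGF-1. Plasma-membrane translocation was read by automated fluorescence imaging, with IC50 from concentration-response curves; Z' above 0.5.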

[26] = test system: HCT-116; test: Antitumor activity against PIK3CA mutant human HCT-116 cells xenografted female Ncr model assessed as body weight loss at 30 mg/kg, ip administered twice a daily for 14 days relative to control; conditions: time 14 day
[27] = Tmax in BALB/C mouse plasma at 50 mg/kg, ip by LC-MS/MS analysis; assay type: ADME, organism-based; conditions: in vivo; in short: as §2
[28] = test system: Detroit 562; test: Antiproliferative activity against human Detroit 562 cells harboring PI3KCA mutant assessed as cell growth inhibition incubated for 96 hrs by SRB assay; assay type: functional
[29] = test system: A549; test: Antiproliferative activity against human A549 cells harboring AKT assessed as cell growth inhibition incubated for 96 hrs by SRB assay; assay type: functional
[30] = Cmax in BALB/C mouse kidney at 2.5 mg/kg, iv by LC-MS/MS analysis; assay type: ADME, organism-based; in short: as §1
[31] = test system: HCT-116; test: Antitumor activity against PIK3CA mutant human HCT-116 cells xenografted female Ncr model assessed as T/C at 30 mg/kg, ip administered twice a daily for 21 days relative to control; assay type: functional; conditions: time 21 day

- half-life [3]: 78 min
- half-life [4]: 54 min
- IC50 [6]: 30 nM
- GI50 [10]: 690 nM
- Vd [12]: 0.2 L
- Cmax [13]: 4.17 µM
- AUClast [14]: 20.459 µM·h
- clearance [17]: 3.17 mL/min
- AUC(0-t) [18]: 0.406 µM·h
- AUC(0-t) [20]: 0.453 µM·h
- GI50 [21]: 930 nM
- IC50 [25]: 11 nM
- Tmax [27]: 15 min
- GI50 [29]: 210 nM
- Cmax [30]: 2.02 µM
SMILES: Oc1cccc(-c2nc(N3CCOCC3)c3oc4ncccc4c3n2)c1 [PI-103]
- T/C [1]: 62%
- GI50 [2]: 60 nM
- Body weight loss [5]: <15%
- inhibition [7]: Active
- inhibition [8]: Active
- inhibition [9]: Active
- T/C [11]: 80.8%
- inhibition [15]: Active
- Body weight loss [16]: <15%
- inhibition at 0.05 µM [19]: 44%
- Activity [22]: Toxic
- T/C [23]: 47.2%
- Body weight loss [24]: <15%
- Body weight loss [26]: <15%
- GI50 [28]: 360 nM
- T/C [31]: 48%

Reference: ChEMBL document CHEMBL5661974, “Pharmacologic characterization of a potent inhibitor of class I phosphatidylinositide 3-kinases” (Cancer Res, 2007)
